High-throughput results (PubChem)
Most compounds without a hit are left out; they make up all but 3.8% or so of the library.
RAM network inh: yeast RAM network inhibition | S. cerevisiae dse1pr::URA3 reporter, 5-FOA growth OD615, 2 d; analog-sensitive cbk1-as2 kinase mutant strain | inhibition, % at 50 µM | 190,000 compounds, 1.8% hits;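 active means inhibition above a set limit, 3 SD over mean compound inhibition, cut at about 8.4% in these data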;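 further: 0% = DMSO-only wells with no growth and 100% = 10 µM 1-NA-PP1 full growth; inhibition rescues growth on 5-FOA so higher OD means more RAM inhibition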
INS promoter inh: TRM-6 insulin promoter activity inhibition; AID 1273; 130,000 compounds, 0.9% hits; inhibition, % at 2 µM; TRM-6 cells, insulin promoter-eGFP reporter, imaging; reporter expression induced with tamoxifen;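 active means inhibition above the mean plus 3 SD, with well images judged a real hit on visual review, cut at about 60% in these data, passing the limit was not always enough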
NPY Y2 blocker: antagonists of human neuropeptide Y receptor Y2; AID 793; 140,000 compounds, 0.99% hits; P49146; NPY-Y2 expressing cells, antagonist mode; inhibition, % at 2.7 µM; in the data active means inhibition above about 17%;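 further: 0% = vehicle with agonist challenge and 100% = reference antagonist with challenge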
NPY Y1 blocker: antagonists of human neuropeptide Y receptor Y1; P25929; HEK293-CNG Y1 cells, membrane potential fluorescence; NPY at EC95, then isoproterenol; inhibition, % at 3.6 µM; 200,000 compounds, 1% hits;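 active means inhibition above the campaign mean inhibition of all tested compounds plus 3 SD, cut at about 20% in these data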;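 further: 0% = DMSO wells given NPY plus isoproterenol and 100% = isoproterenol alone without NPY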
Target sequence (P25929 whole entry, looked up): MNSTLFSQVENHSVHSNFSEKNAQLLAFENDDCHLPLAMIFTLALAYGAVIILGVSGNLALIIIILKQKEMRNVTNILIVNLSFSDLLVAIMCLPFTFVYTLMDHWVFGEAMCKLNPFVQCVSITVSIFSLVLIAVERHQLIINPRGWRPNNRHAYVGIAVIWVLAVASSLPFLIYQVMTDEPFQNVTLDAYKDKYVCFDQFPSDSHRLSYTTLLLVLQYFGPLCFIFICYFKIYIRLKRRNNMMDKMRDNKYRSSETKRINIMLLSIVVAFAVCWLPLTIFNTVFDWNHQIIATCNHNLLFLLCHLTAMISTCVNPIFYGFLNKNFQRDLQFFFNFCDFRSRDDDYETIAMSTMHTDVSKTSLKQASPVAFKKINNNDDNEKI
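Benchmarks – high control isoproterenol alone, low control NPY with isoproterenol · Material – HEK293 Y1/CNG channel cell line · Times – dye 3 h, compound 60 min room temperature, stimulation 45 min · Probe or stimulus – NPY (25 nM), isoproterenol (1 µM), Ro 20-1724 (25 µM) · Evaluation – % inhibition of NPY effect · Signal – fluorescence, membrane potential probe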
NPY-Y1 PAM-ag: potentiators or agonists of human neuropeptide Y receptor Y1. NPY-Y1 expressing cells, potentiator/agonist activation. activation, % at 3.6 µM. 220,000 compounds, 0.37% hits. AID 1304; in the data active means activation above about 33%, passing the limit was not always enough;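 further: cells stimulated with NPY at EC10 then isoproterenol at EC100; 0% = low agonist plus stimulus and 100% = saturating agonist plus stimulus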
NPY2 pot ag: potentiates or activates human NPY-Y2 receptor | P49146 | cells expressing NPY-Y2, potentiator/agonist read-out | activation, % at 3.6 µM | 220,000 compounds, 0.45% hits | AID 1359; in the data active means activation above about 27%;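 further: cells stimulated with NPY near EC25 plus isoproterenol at EC100; 0% = vehicle plus submaximal agonist and 100% = vehicle plus saturating agonist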
The depositor's hits bear a star.

Screening O=C(O)C(c1ccccc1)N1C(=O)/C(=C/c2cccs2)SC1=S (centres undefined) returned NPY-Y1 PAM-ag -14 and NPY2 pot ag -7.
Screening CCCC[C@@H]1C[C@H]1[C@@H](NC(=O)c1ccco1)c1ccc(Cl)cc1 returned RAM network inh 7, INS promoter inh 18, NPY Y2 blocker 2, NPY Y1 blocker 9, NPY-Y1 PAM-ag -25 and NPY2 pot ag 2.
`CCOC(=O)CSc1nc2sc(C)c(C)c2c(=O)n1C` gave RAM network inh 2, INS promoter inh -50, NPY Y2 blocker 3, NPY Y1 blocker 6, NPY-Y1 PAM-ag -6 and NPY2 pot ag -4.
O=S(=O)(c1ccccc1S(=O)(=O)N1CCCCC1)N1CCCCC1 was read as RAM network inh 3, INS promoter inh -10, NPY Y2 blocker -1, NPY Y1 blocker 11, NPY-Y1 PAM-ag -4 and NPY2 pot ag 18.
O=C(Nc1cccc(Cl)c1)c1cc(F)cc2c1OCOC2 was read as NPY-Y1 PAM-ag -16 and NPY2 pot ag -12.
`COc1ccc(CC(=O)n2nc(-c3ccccc3)nc2NCc2ccco2)cc1` gave RAM network inh 10*, INS promoter inh inactive, NPY Y2 blocker 3, NPY Y1 blocker 6, NPY-Y1 PAM-ag -2 and NPY2 pot ag -12.
O=C(NCCc1ccc(F)cc1)N1CCOCC1 was read as RAM network inh 0, INS promoter inh 83*, NPY Y2 blocker 4, NPY Y1 blocker -1, NPY-Y1 PAM-ag -24 and NPY2 pot ag -4.
`CCCOC(=O)c1cccc(NC(=O)COc2ccc([N+](=O)[O-])cc2)c1` gave RAM network inh 10*, INS promoter inh 7, NPY Y2 blocker 1, NPY Y1 blocker 1, NPY-Y1 PAM-ag -26 and NPY2 pot ag 11.
FC(F)(F)c1cc(-c2ccccc2)nc(-n2cc(Cl)cn2)n1 was read as RAM network inh 3, INS promoter inh 20, NPY Y1 blocker 8, NPY-Y1 PAM-ag -11 and NPY2 pot ag -12.
For COc1cccc(-c2nc(C(N)=O)c3[nH]c(=O)n(-c4cccc(Cl)c4)c3n2)c1OC the results were RAM network inh 11*, INS promoter inh 43, NPY Y2 blocker 1, NPY Y1 blocker 6, NPY-Y1 PAM-ag 7 and NPY2 pot ag 12.
For COc1ccc(CNCc2c(C(=O)N(C)C)nc3ccc(Cl)cn23)c(OC)c1 the results were RAM network inh 1, INS promoter inh -25, NPY Y1 blocker 6, NPY-Y1 PAM-ag 6 and NPY2 pot ag -8.
Screening C=CCc1cccc2cc(C(=O)Nc3ccccc3C(=O)O)c(=O)oc12 returned RAM network inh 2, NPY Y1 blocker -3, NPY-Y1 PAM-ag 28 and NPY2 pot ag 45*.
COc1cccc(CC(Cc2nc3ccccc3[nH]2)c2nc3ccccc3[nH]2)c1 (centres undefined) was read as RAM network inh 0, INS promoter inh -179, NPY Y1 blocker 7, NPY-Y1 PAM-ag -1 and NPY2 pot ag -7.
FC(F)(F)c1nc(-c2cccnc2)ncc1-c1nnnn1-c1ccccc1 was read as RAM network inh 1, NPY Y2 blocker 5, NPY Y1 blocker 1, NPY-Y1 PAM-ag -23 and NPY2 pot ag -6.
For O=C(COC(=O)Cc1cccc2ccccc12)Nc1ccccc1-c1ccccc1 the results were RAM network inh 11*, NPY Y2 blocker 6, NPY Y1 blocker 6, NPY-Y1 PAM-ag -14 and NPY2 pot ag 3.
For CCc1nnc(NC(=O)CSc2nc(C)c3c(c2C#N)CCCC3)s1 the results were RAM network inh 3, INS promoter inh 85*, NPY Y2 blocker 5, NPY Y1 blocker 4, NPY-Y1 PAM-ag 5 and NPY2 pot ag 13.
`COC(=O)C1=C(C)NC2=C(C(=O)CCC2)C1c1cn(Cc2ccc(Cl)cc2Cl)nc1-c1ccccc1` (centres undefined) gave RAM network inh 6, NPY Y2 blocker 19*, NPY Y1 blocker 65*, NPY-Y1 PAM-ag -66 and NPY2 pot ag -28.
Screening O=C(CSCC(=O)OCC(=O)c1ccc(Br)cc1)Nc1cccc2ccccc12 returned RAM network inh 10*, NPY Y2 blocker 4, NPY Y1 blocker -3, NPY-Y1 PAM-ag 9 and NPY2 pot ag -25.
O=C(C1CCCN(Cc2nc(-c3cccs3)no2)C1)N1CCOCC1 (centres undefined) was read as RAM network inh 3, NPY Y1 blocker -3, NPY-Y1 PAM-ag 0 and NPY2 pot ag -10.
For C/C(=N\NC(=O)c1cccc(N/N=C(\C)c2ccco2)c1)c1ccco1 the results were RAM network inh 2, INS promoter inh 82*, NPY Y1 blocker 4, NPY-Y1 PAM-ag -3 and NPY2 pot ag -9.
Cc1snc(S(=O)(=O)/C(C#N)=N/Nc2ccc(C(F)(F)F)cc2)c1C#N was read as RAM network inh 2, INS promoter inh 71*, NPY Y2 blocker -1, NPY Y1 blocker 0, NPY-Y1 PAM-ag 3 and NPY2 pot ag 2.
COCCN(CCOC)S(=O)(=O)c1ccc(C(=O)Nc2ccc([N+](=O)[O-])cc2OC)cc1 was read as RAM network inh 7, NPY Y1 blocker 15, NPY-Y1 PAM-ag -17 and NPY2 pot ag -2.
Cc1nc2sc(C#N)c(N)c2c2c1CCCC2 was read as RAM network inh 3, INS promoter inh 55, NPY Y2 blocker 25*, NPY Y1 blocker 22*, NPY-Y1 PAM-ag -84 and NPY2 pot ag -43.
Screening COC(=O)C1=C(N)Oc2cc(C)[nH]c(=O)c2C1c1ccccc1OC (centres undefined) returned NPY-Y1 PAM-ag 14 and NPY2 pot ag 11.
Screening O=C(Cn1nc(-c2ccc(N3CCOCC3)c([N+](=O)[O-])c2)c2ccccc2c1=O)N1CCCCC1 returned RAM network inh 0, INS promoter inh 4, NPY Y2 blocker 57*, NPY Y1 blocker 25*, NPY-Y1 PAM-ag -14 and NPY2 pot ag -35.
`CCOc1ccc2c(c1)-c1c(ssc1=S)C(C)(C)N2C(=O)CSC1=NCCS1` gave RAM network inh 3, INS promoter inh -12, NPY Y2 blocker -5, NPY Y1 blocker -9, NPY-Y1 PAM-ag 49* and NPY2 pot ag 40*.
`Cc1ccc2c(c1)N(CC(=O)OC(CC(C)C)C(=O)NC1CCCC1)C(=O)CO2` (centres undefined) gave RAM network inh 8.7*, INS promoter inh -25, NPY Y2 blocker 21*, NPY Y1 blocker 33*, NPY-Y1 PAM-ag -24 and NPY2 pot ag -14.
CCOC(=O)/C(=N\Nc1ccccc1)c1csc(Nc2ccc(C)cc2)n1 was read as RAM network inh 10*, INS promoter inh 73, NPY Y2 blocker -2, NPY Y1 blocker 5, NPY-Y1 PAM-ag -6 and NPY2 pot ag 7.
